Source: ChEMBL document CHEMBL5058577, “EUbOPEN Chemogenomics Library 2 (Multiplex)” (2022)

Tested on: HEK-293T
Assay: Multiplex assay against HEK293T
Type: toxicity, cell-based
Conditions: human
Outline: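 Compound was added to live cells that had been stained at seeding with Hoechst33342, BioTracker Green Microtubule Cytoskeleton Dye, MitoTracker Red and Annexin V Alexa Fluor 680, and imaging followed on a CQ1 microscope at 37°C and 5% CO2. CellPathfinder machine-learning gating divided cells into Hoechst high-intensity objects or normal cells, normal cells into healthy, pyknosed or fragmented nuclei, and pyknosed cells into mitotic or apoptotic. Tubulin, mitochondrial-mass and membrane-permeability phenotypes are per cents of healthy-nucleus cells.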

[1] = 12 h, 1 µM, compound concentration 1 uM, replicate 1
[2] = 12 h, 1 µM, compound concentration 1 uM, replicate 2
[3] = 12 h, 10 µM, compound concentration 10 uM, replicate 1
[4] = 12 h, 10 µM, compound concentration 10 uM, replicate 2
[5] = 24 h, 1 µM, compound concentration 1 uM, replicate 1
[6] = 24 h, 1 µM, compound concentration 1 uM, replicate 2
[7] = 24 h, 10 µM, compound concentration 10 uM, replicate 1
[8] = 24 h, 10 µM, compound concentration 10 uM, replicate 2
[9] = 48 h, 1 µM, compound concentration 1 uM, replicate 1
[10] = 48 h, 1 µM, compound concentration 1 uM, replicate 2
[11] = 48 h, 10 µM, compound concentration 10 uM, replicate 1
[12] = 48 h, 10 µM, compound concentration 10 uM, replicate 2

CC[C@H]1OC(=O)[C@H](C)[C@@H](O[C@H]2C[C@@](C)(OC)[C@@H](O)[C@H](C)O2)[C@H](C)[C@@H](O[C@@H]2O[C@H](C)C[C@H](N(C)C)[C@H]2O)[C@@]2(C)CC(C)=C(O2)[C@H](C)[C@@H](O)[C@]1(C)O
Population Apoptotic (%) [1]: 35%
Population Fragmented Nuclei (%) [1]: 8%
Population Healthy Nuclei (%) [1]: 74%
Population Hoechst High Intensity Objects (%) [1]: 6%
Population Membrane Permeable-Phenotype (%) [1]: 0%
Population Mitochondria Different-Phenotype (%) [1]: 56%
Population Mitotic Cells (%) [1]: 64%
Population Normal (%) [1]: 93%
Population Pyknosed Nuclei (%) [1]: 17%
Population Tubulin-Different-Phenotype (%) [1]: 41%
Total Cell Count [1]: 367
Population Apoptotic (%) [2]: 45%
Population Fragmented Nuclei (%) [2]: 3%
Population Healthy Nuclei (%) [2]: 84%
Population Hoechst High Intensity Objects (%) [2]: 7%
Population Mitochondria Different-Phenotype (%) [2]: 72%
Population Mitotic Cells (%) [2]: 54%
Population Normal (%) [2]: 92%
Population Pyknosed Nuclei (%) [2]: 11%
Population Tubulin-Different-Phenotype (%) [2]: 27%
Total Cell Count [2]: 300
Population Apoptotic (%) [3]: 55%
Population Fragmented Nuclei (%) [3]: 8%
Population Healthy Nuclei (%) [3]: 71%
Population Hoechst High Intensity Objects (%) [3]: 13%
Population Membrane Permeable-Phenotype (%) [3]: 0%
Population Mitochondria Different-Phenotype (%) [3]: 87%
Population Mitotic Cells (%) [3]: 44%
Population Normal (%) [3]: 86%
Population Pyknosed Nuclei (%) [3]: 19%
Population Tubulin-Different-Phenotype (%) [3]: 76%
Total Cell Count [3]: 383
Population Apoptotic (%) [4]: 56%
Population Fragmented Nuclei (%) [4]: 11%
Population Healthy Nuclei (%) [4]: 72%
Population Hoechst High Intensity Objects (%) [4]: 10%
Population Mitochondria Different-Phenotype (%) [4]: 91%
Population Mitotic Cells (%) [4]: 43%
Population Normal (%) [4]: 89%
Population Pyknosed Nuclei (%) [4]: 16%
Population Tubulin-Different-Phenotype (%) [4]: 77%
Total Cell Count [4]: 217
Population Apoptotic (%) [5]: 20%
Population Fragmented Nuclei (%) [5]: 8%
Population Healthy Nuclei (%) [5]: 78%
Population Hoechst High Intensity Objects (%) [5]: 3%
Population Membrane Permeable-Phenotype (%) [5]: 0%
Population Mitochondria Different-Phenotype (%) [5]: 35%
Population Mitotic Cells (%) [5]: 79%
Population Normal (%) [5]: 96%
Population Pyknosed Nuclei (%) [5]: 13%
Population Tubulin-Different-Phenotype (%) [5]: 24%
Total Cell Count [5]: 493
Population Apoptotic (%) [6]: 35%
Population Hoechst High Intensity Objects (%) [6]: 6%
Population Mitochondria Different-Phenotype (%) [6]: 49%
Population Mitotic Cells (%) [6]: 64%
Population Normal (%) [6]: 93%
Population Pyknosed Nuclei (%) [6]: 12%
Population Tubulin-Different-Phenotype (%) [6]: 22%
Total Cell Count [6]: 371
Population Apoptotic (%) [7]: 42%
Population Fragmented Nuclei (%) [7]: 9%
Population Healthy Nuclei (%) [7]: 75%
Population Hoechst High Intensity Objects (%) [7]: 11%
Population Membrane Permeable-Phenotype (%) [7]: 0%
Population Mitochondria Different-Phenotype (%) [7]: 74%
Population Mitotic Cells (%) [7]: 57%
Population Normal (%) [7]: 88%
Population Pyknosed Nuclei (%) [7]: 15%
Population Tubulin-Different-Phenotype (%) [7]: 75%
Total Cell Count [7]: 499
Population Apoptotic (%) [8]: 70%
Population Fragmented Nuclei (%) [8]: 10%
Population Healthy Nuclei (%) [8]: 71%
Population Hoechst High Intensity Objects (%) [8]: 10%
Population Mitochondria Different-Phenotype (%) [8]: 87%
Population Mitotic Cells (%) [8]: 29%
Population Normal (%) [8]: 89%
Population Pyknosed Nuclei (%) [8]: 18%
Population Tubulin-Different-Phenotype (%) [8]: 80%
Total Cell Count [8]: 254
Population Apoptotic (%) [9]: 30%
Population Fragmented Nuclei (%) [9]: 12%
Population Healthy Nuclei (%) [9]: 76%
Population Hoechst High Intensity Objects (%) [9]: 8%
Population Membrane Permeable-Phenotype (%) [9]: 0%
Population Mitochondria Different-Phenotype (%) [9]: 28%
Population Mitotic Cells (%) [9]: 69%
Population Normal (%) [9]: 91%
Population Pyknosed Nuclei (%) [9]: 11%
Population Tubulin-Different-Phenotype (%) [9]: 21%
Total Cell Count [9]: 718
Population Apoptotic (%) [10]: 21%
Population Healthy Nuclei (%) [10]: 78%
Population Hoechst High Intensity Objects (%) [10]: 6%
Population Mitochondria Different-Phenotype (%) [10]: 34%
Population Mitotic Cells (%) [10]: 78%
Population Normal (%) [10]: 93%
Population Pyknosed Nuclei (%) [10]: 9%
Population Tubulin-Different-Phenotype (%) [10]: 20%
Total Cell Count [10]: 584
Population Apoptotic (%) [11]: 50%
Population Fragmented Nuclei (%) [11]: 12%
Population Healthy Nuclei (%) [11]: 74%
Population Hoechst High Intensity Objects (%) [11]: 10%
Population Membrane Permeable-Phenotype (%) [11]: 1%
Population Mitochondria Different-Phenotype (%) [11]: 61%
Population Mitotic Cells (%) [11]: 50%
Population Normal (%) [11]: 89%
Population Pyknosed Nuclei (%) [11]: 12%
Population Tubulin-Different-Phenotype (%) [11]: 56%
Total Cell Count [11]: 671
Population Apoptotic (%) [12]: 53%
Population Healthy Nuclei (%) [12]: 75%
Population Hoechst High Intensity Objects (%) [12]: 12%
Population Membrane Permeable-Phenotype (%) [12]: 0%
Population Mitochondria Different-Phenotype (%) [12]: 84%
Population Mitotic Cells (%) [12]: 46%
Population Normal (%) [12]: 87%
Population Pyknosed Nuclei (%) [12]: 11%
Population Tubulin-Different-Phenotype (%) [12]: 73%
Total Cell Count [12]: 300
